Source: PubChem BioAssay (several laboratories)
KCNQ1 block – inhibitors of human KCNQ1 potassium channel; B-score at 10 µM; hit rate 1.3% among 310,000; AID 2642; CHO-K1 KCNQ1, FluxOR thallium flux fluorescence; stronger effect = higher value; P51787;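 active = compounds whose thallium flux B-score, printed positive for inhibition, exceeds three library SD while starting fluorescence stays within three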;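 note: channel opened by potassium depolarization with thallium stimulus after 20 min compound exposure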
KCC2 mod – KCC2 (human) Cl- transport modulation | Q9H2X9 | KCC2 cells, thallium flux FluoZin-2 fluorescence | B-score of Tl+ flux slope (higher = more flux/activation; lower = inhibition) at 10 µM | hit rate 2.2% among 190,000;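 active = thallium flux slope and its plate-corrected score both differing from the plate sample mean at a set confidence after two filtering rounds, in either direction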;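 note: slope of fluorescence scaled to starting intensity during 10 to 20 s after thallium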
KCNQ1 act – human KCNQ1 channel potentiation or activation | hit rate 0.35% among 310,000 | B-score at 10 µM | CHO-K1 KCNQ1, thallium flux FluxOR fluorescence; stronger effect = higher value | P51787;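 active = fluorescence ratio B-score, a plate-corrected score, at least three library SD, with initial intensity B-score within 5 SD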
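Schedule – 37 °C overnight plating, 90-min dark dye load, 20-min compound pretreatment · System – stable KCNQ1 CHO-K1 line · Probe or stimulus – thallium- and potassium-containing depolarizing buffer · Measured by – kinetic FluxOR fluorescence, 10 s baseline plus 110 s post-stimulus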
KCNK9 inh – human KCNK9 channel inhibition | hit rate 1.2% among 310,000 | AID 488922 | Q9NPC2 | HEK293 KCNK9, FluxOR thallium flux fluorescence; stronger effect = lower value | B-score at 10 µM;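 active = ratio B-score over 3 SD below the library mean, with starting fluorescence within 5 SD of its mean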;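 note: negative B-score means less thallium flux so channel inhibition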
KCNK3 inh – human KCNK3 channel inhibition, primary screen; O14649; CHO-KCNK3 thallium flux, FluxOR fluorescence; stronger effect = lower value; B-score at 10 µM; hit rate 0.84% among 340,000; AID 602410;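 active = B-score under library mean minus 4 SD, starting fluorescence ratio at most library mean plus 5 SD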;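 note: more negative B-score means stronger inhibition of thallium flux through KCNK3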
hERG protect – compounds protecting human hERG from proarrhythmic drug block | Q12809 | CHO-hERG, FluxOR thallium flux, dofetilide IC70 present | activation (rescue from dofetilide block), less the hit threshold, % at 10 µM | hit rate 0.51% among 310,000 | AID 1511;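 active = activation above the mean of controls blocked by dofetilide plus 5 SD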;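 note: thallium influx through hERG after potassium depolarization seen as dye fluorescence rise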
KCNK9 block conf – human KCNK9 inhibitor confirmation; inhibition, % at 10 µM; HEK293 KCNK9 cells, FluxOR thallium flux fluorescence; shares compounds with KCNK9 inh; hit rate 43% among 4,900;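 active = thallium signal inhibited by more than 5 SD of the compound-free buffer control wells, on both duplicate plates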;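 note: 0% = assay buffer control wells without compound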
Kir21 sel – mouse Kir2.1 off-target activity of KCNK9 modulators | AID 492993 | inhibition, % at 10 µM | shares compounds with KCNK9 inh | Kir2.1 cells, FluxOR thallium flux fluorescence | hit rate 4% among 4,900;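 active = thallium signal drop more than 5 SD beyond the mean of the no-compound control wells, seen in both duplicate plates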;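 note: signal is fluorescence rise after thallium addition divided by baseline fluorescence; plate controls were assay buffer only for no effect and full block by chlorpromazine control for full effect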
Target sequence (P35561 whole entry, looked up): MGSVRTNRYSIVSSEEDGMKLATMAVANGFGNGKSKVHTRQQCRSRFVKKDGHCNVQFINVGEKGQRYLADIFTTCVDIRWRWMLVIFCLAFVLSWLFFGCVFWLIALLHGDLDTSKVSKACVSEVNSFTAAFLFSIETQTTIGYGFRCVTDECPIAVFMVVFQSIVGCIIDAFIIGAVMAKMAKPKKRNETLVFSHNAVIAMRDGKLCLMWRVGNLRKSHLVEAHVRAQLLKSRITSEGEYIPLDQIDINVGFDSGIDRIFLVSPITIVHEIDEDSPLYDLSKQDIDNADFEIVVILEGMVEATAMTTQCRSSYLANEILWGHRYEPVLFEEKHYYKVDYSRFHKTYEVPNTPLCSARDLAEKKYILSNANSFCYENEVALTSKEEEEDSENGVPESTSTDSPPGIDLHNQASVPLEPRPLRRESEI
KCNK9 uninduced – second check of KCNK9 modulator effects in non-induced HEK293 cells; shares compounds with KCNK9 inh; FluxOR thallium flux; inhibition, % at 10 µM; hit rate 40% among 4,900;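 active = thallium signal drop beyond 5 SD of the untreated control mean, on both duplicate plates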;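 note: plate controls were buffer only IC0 wells for no effect and SID17386958 at its maximal inhibitory level for full effect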
KCNK3 confirm – confirmation of human KCNK3 two-pore domain potassium channel inhibitors; shares compounds with KCNK3 inh; CHO-KCNK3 thallium flux, FluxOR fluorescence; 0% buffer, 100% carvedilol maximal block; ratio percent of control, % at 10 µM; hit rate 99% among 2,400;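 active = ratio percent of control, averaged over triplicates, above buffer control mean plus 5 SD, cut at about 64% in these data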;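 note: ratio is the fluorescence rise from min to max over baseline after thallium stimulus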
KCNK3 noninduced – KCNK3 inhibitor counter-screen hit in non-induced cells. shares compounds with KCNK3 inh. hit rate 40% among 2,400. non-induced KCNK3 parental cells, FluxOR thallium flux; stronger effect = lower value. thallium flux ratio (lower = more inhibition) at 10 µM;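 active = thallium flux ratio, averaged over three wells, more than 5 SD below the buffer control mean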;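 note: host cells are CHO cells without KCNK3 induction; ratio is peak minus trough fluorescence over baseline then normalized to buffer controls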
The depositor's hits bear a star; i = inactive; x = no result shown. A selection: hits, their analogues and other compounds. The true share with any hit is near 4.1%.

SMILES	KCNQ1 block	KCC2 mod	KCNQ1 act	KCNK9 inh	KCNK3 inh	hERG protect	KCNK9 block conf	Kir21 sel	KCNK9 uninduced	KCNK3 confirm	KCNK3 noninduced
Cc1ccccc1N(C=O)c1ccccc1C	x	x	x	x	i	x	x	x	x	x	x
Cc1sc(Cc2nc(O)cs2)nc1-c1ccccc1	i	3.88	i	i	i	-8.7	x	x	x	x	x
CC(OC(=O)c1ccc(O)cc1)C(=O)Nc1cc(C(F)(F)F)ccc1Cl (centres undefined)	6*	-1.05	i	-10.6*	-9.81*	-20.6	i	i	48.5%*	138.7*	0.123*
Cc1cccc(NS(=O)(=O)c2ccc(OCC(=O)N3CCCC3)cc2)c1	i	x	i	i	i	-9.7	x	x	x	x	x
CCOC(=O)/C(C(=O)Nc1ccccc1Cl)=C1/NC(C)(C)Cc2ccccc21	i	-0.402	i	-10*	-9.11*	-7.3	37.5%*	i	40.0%*	116.0*	i
COCCNC(=O)c1ccccc1NC(=O)c1ccc(Cl)c(S(=O)(=O)Nc2ccc(C)cc2C)c1	i	x	i	i	i	-8.3	x	x	x	x	x
COc1cc(NC(=O)COC(=O)CC(C)(C)C)c(C)cc1[N+](=O)[O-]	i	0.176	i	i	i	-6.6	x	x	x	x	x
COc1ccc(/C=N/Nc2cc(C)nc3ccc(OC)cc23)c(OC)c1	14*	x	i	-16.4*	-13.6*	-24.4	i	i	38.0%*	151.0*	0.109*
Cc1ccccc1OCCn1cc(C(=S)N2CCCC2)c2ccccc21	i	x	i	-9.65*	i	-6.7	i	i	30.0%*	x	x
COc1ccc([N+](=O)[O-])cc1-c1[nH]c(-c2ccc(C(=O)O)cc2)nc1-c1ccccc1	i	x	i	i	i	-7.6	x	x	x	x	x
NCCc1c(-c2ccccc2)n(-c2ccccc2)c2ccccc12	13*	0.116	i	-9.88*	i	-31.1	54.5%*	62.5%*	36.5%*	135.7*	i
COc1ccc(CN(C)C(=O)c2oc3ccccc3c2CSC)cc1F	i	x	i	-12.1*	-11.4*	-9.0	67.0%*	i	30.0%*	104.0*	i
COc1cccc(NC(=S)N(CCc2c(C)[nH]c3ccc(C)cc23)Cc2cccs2)c1	i	0.87	i	-13.9*	-10.9*	-3.3	42.0%*	i	43.0%*	90.3*	0.143*
COc1cccc(CNC(=O)C23CN(Cc4ccccc4)CC2C(c2ccc([N+](=O)[O-])cc2)=NO3)c1 (centres undefined)	i	-2.05	i	i	i	-5.2	i	i	i	x	x
N#CC1=C(N)n2c(s/c(=C\c3cccs3)c2=O)=C(C#N)C1c1cccs1 (centres undefined)	i	-2.19	i	-11.1*	-9.44*	-8.7	26.5%*	i	39.0%*	96.0*	0.154*
CC(CCc1ccco1)NC(=O)c1cc2c(-c3ccccc3F)nn(C)c2s1 (centres undefined)	i	x	i	-8.41*	-12.6*	-10.0	28.0%*	i	i	119.7*	0.135*
Cc1ccc(Nc2cc(Cl)nc(N)n2)c([N+](=O)[O-])c1	x	x	x	x	i	x	x	x	x	x	x
Cc1cccc(C(=O)N/N=C/c2ccc3c(c2)OCO3)n1	i	0.678	i	i	i	-18.6	x	x	x	x	x
CC(C)(C)c1cc(C(=O)NNc2cccc(Cl)c2)n(Cc2ccccc2)n1	10*	-0.431	i	-15*	-11.9*	-11.2	64.5%*	i	47.5%*	123.0*	i
CCOc1ccc(OCCC(=O)Nc2cccc(S(=O)(=O)N3CCCC3)c2)cc1	x	x	x	x	i	x	x	x	x	x	x
CCOC(=O)Cc1csc(NC(=O)c2cc(-c3ccncc3)nc3ccccc23)n1	x	x	x	x	i	x	x	x	x	x	x
Cc1csc(NC(=O)c2cc(-c3ccccc3)nc3ccccc23)n1	i	-0.626	i	-9.76*	i	-11.8	41.5%*	i	39.5%*	x	x
CC(C=NNc1ccc([N+](=O)[O-])cn1)=Cc1ccccc1	x	x	x	x	i	x	x	x	x	x	x
COc1ccc(-c2nnc(NC(=O)c3ccc(S(=O)(=O)N4CCc5ccccc5C4)cc3)o2)cc1	i	x	i	i	i	-1.6	i	i	i	x	x
CCN(C(=S)NCc1ccccc1)c1cccc2ccccc12	i	-0.584	i	-18.2*	-12.6*	-10.6	63.5%*	i	45.5%*	100.7*	i
SMILES	KCNQ1 block	KCC2 mod	KCNQ1 act	KCNK9 inh	KCNK3 inh	hERG protect	KCNK9 block conf	Kir21 sel	KCNK9 uninduced	KCNK3 confirm	KCNK3 noninduced
Cc1ccc2nc3sc(C(=O)N4CCCc5ccccc54)c(N)c3cc2c1	i	x	i	-11.2*	-9.05*	-19.5	53.0%*	i	51.5%*	135.3*	0.0833*
COc1cc(OC)cc(-c2nnc(SCc3ccc(C(=O)O)cc3)o2)c1	i	x	i	i	i	-5.2	x	x	x	x	x
Cc1ccc(S(=O)(=O)N2CCC[C@H]2C(=O)OCC(=O)Nc2ccc3c(c2)OCO3)cc1	x	x	x	x	i	x	x	x	x	x	x
CCOC(=O)c1[nH]c(CN2CCN(c3ccc(OC)cc3)CC2)c(C(=O)OCC)c1C	i	x	i	i	i	-8.5	i	i	i	x	x
CCN1CC2=C(OC(N)=C(C#N)C2c2cccs2)/C(=C\c2cccs2)C1 (centres undefined)	i	-0.781	i	-8.68*	i	-7.9	28.5%*	i	25.5%*	130.3*	0.12*
CC(Sc1ncn[nH]1)C(=O)Nc1cc(C(F)(F)F)ccc1Cl (centres undefined)	x	x	x	x	i	x	x	x	x	x	x
CC(C)(C)OC(=O)N1CCC(c2c(C(=O)NC3CC3)cnn2-c2ccc(Cl)cc2)CC1	i	x	i	i	i	-6.8	i	i	i	x	x
COc1cc(OC)cc(-c2nnc(SCc3c(F)cccc3Cl)o2)c1	i	-0.0556	i	i	i	1.3	x	x	x	x	x
COc1cc(/C=C(\C#N)C(=O)c2c(C)[nH]c3ccccc23)cc(OC)c1OC	i	-0.749	i	i	i	-16.4	x	x	x	x	x
Cn1cccc1-c1nc2ccc(NC(=O)c3cccs3)cc2[nH]1	i	x	i	-9.99*	-11.8*	-21.8	45.5%*	i	i	141.0*	0.125*
